{
  "source": "ChEMBL document CHEMBL5303300",
  "about": "“EUbOPEN Chemogenomics Library - Multiplex” (2023)",
  "key": {"HEK-293T": {"tested_on": "HEK-293T", "assay": "Multiplex assay against HEK293T", "type": "toxicity, cell-based", "conditions": "human, number of replicates 2", "in_short": "(§1)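 Live cells carried four stains from seeding: Hoechst33342, BioTracker Green Microtubule Cytoskeleton Dye, MitoTracker Red and Annexin V Alexa Fluor 680. They were imaged on a CQ1 microscope at 37°C and 5% CO2 after compound addition. Using CellPathfinder machine-learning gating, cells were split into Hoechst high-intensity objects or normal cells, normal cells into healthy, pyknosed or fragmented nuclei, and pyknosed cells into mitotic or apoptotic; tubulin, mitochondrial-mass and membrane-permeability phenotypes are per cents of healthy-nucleus cells.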"}, "U2OS": {"tested_on": "U2OS", "assay": "Multiplex assay against U2OS", "type": "toxicity, cell-based", "conditions": "human, number of replicates 2", "in_short": "as §1"}, "[1]": {"conditions": "12 h, 1 µM, compound concentration 1 uM"}, "[2]": {"conditions": "12 h, 10 µM, compound concentration 10 uM"}, "[3]": {"conditions": "24 h, 1 µM, compound concentration 1 uM"}, "[4]": {"conditions": "24 h, 10 µM, compound concentration 10 uM"}, "[5]": {"conditions": "48 h, 1 µM, compound concentration 1 uM"}, "[6]": {"conditions": "48 h, 10 µM, compound concentration 10 uM"}},
  "note": "Several values for one entry are separate records, joined by “and”; a condition that tells them apart may be missing. Equal entries are not always repeated.",
  "data": [
    {"smiles": "CC(C)(C)c1cnc(CSc2cnc(NC(=O)C3CCN(CC(=O)NCCOCCOCCOCCNc4cccc5c4C(=O)N(C4CCC(=O)NC4=O)C5=O)CC3)s2)o1", "note": "(stereo not drawn)", "values": [
      {"measurement": "Population Apoptotic (%)", "setting": "HEK-293T; [1]", "result": "65% and 77%"},
      {"measurement": "Population Fragmented Nuclei (%)", "setting": "HEK-293T; [1]", "result": "5% and 4%"},
      {"measurement": "Population Healthy Nuclei (%)", "setting": "HEK-293T; [1]", "result": 75, "unit": "%"},
      {"measurement": "Population Hoechst High Intensity Objects (%)", "setting": "HEK-293T; [1]", "result": 15, "unit": "%"},
      {"measurement": "Population Membrane Permeable-Phenotype (%)", "setting": "HEK-293T; [1]", "result": "4% and 1%"},
      {"measurement": "Population Mitochondria Different-Phenotype (%)", "setting": "HEK-293T; [1]", "result": "42% and 53%"},
      {"measurement": "Population Mitotic Cells (%)", "setting": "HEK-293T; [1]", "result": "34% and 22%"},
      {"measurement": "Population Normal (%)", "setting": "HEK-293T; [1]", "result": 84, "unit": "%"},
      {"measurement": "Population Pyknosed Nuclei (%)", "setting": "HEK-293T; [1]", "result": "18% and 20%"},
      {"measurement": "Population Tubulin-Different-Phenotype (%)", "setting": "HEK-293T; [1]", "result": "74% and 82%"},
      {"measurement": "Total Cell Count", "setting": "HEK-293T; [1]", "result": "329 and 381"},
      {"measurement": "Population Apoptotic (%)", "setting": "HEK-293T; [2]", "result": "78% and 82%"},
      {"measurement": "Population Fragmented Nuclei (%)", "setting": "HEK-293T; [2]", "result": "6% and 3%"},
      {"measurement": "Population Healthy Nuclei (%)", "setting": "HEK-293T; [2]", "result": "75% and 73%"},
      {"measurement": "Population Hoechst High Intensity Objects (%)", "setting": "HEK-293T; [2]", "result": "27% and 26%"},
      {"measurement": "Population Membrane Permeable-Phenotype (%)", "setting": "HEK-293T; [2]", "result": 7, "unit": "%"},
      {"measurement": "Population Mitochondria Different-Phenotype (%)", "setting": "HEK-293T; [2]", "result": "65% and 75%"},
      {"measurement": "Population Mitotic Cells (%)", "setting": "HEK-293T; [2]", "result": "21% and 17%"},
      {"measurement": "Population Normal (%)", "setting": "HEK-293T; [2]", "result": "72% and 73%"},
      {"measurement": "Population Pyknosed Nuclei (%)", "setting": "HEK-293T; [2]", "result": "18% and 22%"},
      {"measurement": "Population Tubulin-Different-Phenotype (%)", "setting": "HEK-293T; [2]", "result": "70% and 63%"},
      {"measurement": "Total Cell Count", "setting": "HEK-293T; [2]", "result": "285 and 270"},
      {"measurement": "Population Apoptotic (%)", "setting": "HEK-293T; [3]", "result": "76% and 75%"},
      {"measurement": "Population Fragmented Nuclei (%)", "setting": "HEK-293T; [3]", "result": 5, "unit": "%"},
      {"measurement": "Population Healthy Nuclei (%)", "setting": "HEK-293T; [3]", "result": "80% and 74%"},
      {"measurement": "Population Hoechst High Intensity Objects (%)", "setting": "HEK-293T; [3]", "result": "17% and 20%"},
      {"measurement": "Population Membrane Permeable-Phenotype (%)", "setting": "HEK-293T; [3]", "result": "2% and 1%"},
      {"measurement": "Population Mitochondria Different-Phenotype (%)", "setting": "HEK-293T; [3]", "result": "49% and 52%"},
      {"measurement": "Population Mitotic Cells (%)", "setting": "HEK-293T; [3]", "result": "23% and 25%"},
      {"measurement": "Population Normal (%)", "setting": "HEK-293T; [3]", "result": "82% and 80%"},
      {"measurement": "Population Pyknosed Nuclei (%)", "setting": "HEK-293T; [3]", "result": "14% and 20%"},
      {"measurement": "Population Tubulin-Different-Phenotype (%)", "setting": "HEK-293T; [3]", "result": "69% and 74%"},
      {"measurement": "Total Cell Count", "setting": "HEK-293T; [3]", "result": "332 and 395"},
      {"measurement": "Population Apoptotic (%)", "setting": "HEK-293T; [4]", "result": "77% and 75%"},
      {"measurement": "Population Fragmented Nuclei (%)", "setting": "HEK-293T; [4]", "result": "9% and 3%"},
      {"measurement": "Population Healthy Nuclei (%)", "setting": "HEK-293T; [4]", "result": "65% and 68%"},
      {"measurement": "Population Hoechst High Intensity Objects (%)", "setting": "HEK-293T; [4]", "result": "30% and 33%"},
      {"measurement": "Population Membrane Permeable-Phenotype (%)", "setting": "HEK-293T; [4]", "result": "7% and 5%"},
      {"measurement": "Population Mitochondria Different-Phenotype (%)", "setting": "HEK-293T; [4]", "result": "77% and 80%"},
      {"measurement": "Population Mitotic Cells (%)", "setting": "HEK-293T; [4]", "result": "22% and 25%"},
      {"measurement": "Population Normal (%)", "setting": "HEK-293T; [4]", "result": "69% and 66%"},
      {"measurement": "Population Pyknosed Nuclei (%)", "setting": "HEK-293T; [4]", "result": "25% and 28%"},
      {"measurement": "Population Tubulin-Different-Phenotype (%)", "setting": "HEK-293T; [4]", "result": 85, "unit": "%"},
      {"measurement": "Total Cell Count", "setting": "HEK-293T; [4]", "result": "268 and 254"},
      {"measurement": "Population Apoptotic (%)", "setting": "HEK-293T; [5]", "result": "76% and 85%"},
      {"measurement": "Population Fragmented Nuclei (%)", "setting": "HEK-293T; [5]", "result": 6, "unit": "%"},
      {"measurement": "Population Healthy Nuclei (%)", "setting": "HEK-293T; [5]", "result": "82% and 78%"},
      {"measurement": "Population Hoechst High Intensity Objects (%)", "setting": "HEK-293T; [5]", "result": "11% and 17%"},
      {"measurement": "Population Membrane Permeable-Phenotype (%)", "setting": "HEK-293T; [5]", "result": "3% and 0%"},
      {"measurement": "Population Mitochondria Different-Phenotype (%)", "setting": "HEK-293T; [5]", "result": "52% and 59%"},
      {"measurement": "Population Mitotic Cells (%)", "setting": "HEK-293T; [5]", "result": "23% and 14%"},
      {"measurement": "Population Normal (%)", "setting": "HEK-293T; [5]", "result": "88% and 82%"},
      {"measurement": "Population Pyknosed Nuclei (%)", "setting": "HEK-293T; [5]", "result": "11% and 15%"},
      {"measurement": "Population Tubulin-Different-Phenotype (%)", "setting": "HEK-293T; [5]", "result": "64% and 63%"},
      {"measurement": "Total Cell Count", "setting": "HEK-293T; [5]", "result": "294 and 328"},
      {"measurement": "Population Apoptotic (%)", "setting": "HEK-293T; [6]", "result": "84% and 89%"},
      {"measurement": "Population Fragmented Nuclei (%)", "setting": "HEK-293T; [6]", "result": "8% and 5%"},
      {"measurement": "Population Healthy Nuclei (%)", "setting": "HEK-293T; [6]", "result": "71% and 70%"},
      {"measurement": "Population Hoechst High Intensity Objects (%)", "setting": "HEK-293T; [6]", "result": "28% and 20%"},
      {"measurement": "Population Membrane Permeable-Phenotype (%)", "setting": "HEK-293T; [6]", "result": "3% and 2%"},
      {"measurement": "Population Mitochondria Different-Phenotype (%)", "setting": "HEK-293T; [6]", "result": "77% and 84%"},
      {"measurement": "Population Mitotic Cells (%)", "setting": "HEK-293T; [6]", "result": "15% and 10%"},
      {"measurement": "Population Normal (%)", "setting": "HEK-293T; [6]", "result": "71% and 79%"},
      {"measurement": "Population Pyknosed Nuclei (%)", "setting": "HEK-293T; [6]", "result": "20% and 24%"},
      {"measurement": "Population Tubulin-Different-Phenotype (%)", "setting": "HEK-293T; [6]", "result": "83% and 87%"},
      {"measurement": "Total Cell Count", "setting": "HEK-293T; [6]", "result": "309 and 250"},
      {"measurement": "Population Apoptotic (%)", "setting": "U2OS; [1]", "result": "40% and 96%"},
      {"measurement": "Population Fragmented Nuclei (%)", "setting": "U2OS; [1]", "result": "10% and 3%"},
      {"measurement": "Population Healthy Nuclei (%)", "setting": "U2OS; [1]", "result": "82% and 88%"},
      {"measurement": "Population Hoechst High Intensity Objects (%)", "setting": "U2OS; [1]", "result": 0, "unit": "%"},
      {"measurement": "Population Membrane Permeable-Phenotype (%)", "setting": "U2OS; [1]", "result": 1, "unit": "%"},
      {"measurement": "Population Mitochondria Different-Phenotype (%)", "setting": "U2OS; [1]", "result": "0% and 3%"},
      {"measurement": "Population Normal (%)", "setting": "U2OS; [1]", "result": 100, "unit": "%"},
      {"measurement": "Population Pyknosed Nuclei (%)", "setting": "U2OS; [1]", "result": "6% and 7%"},
      {"measurement": "Population Tubulin-Different-Phenotype (%)", "setting": "U2OS; [1]", "result": "58% and 74%"},
      {"measurement": "Population Apoptotic (%)", "setting": "U2OS; [2]", "result": "50% and 80%"},
      {"measurement": "Population Healthy Nuclei (%)", "setting": "U2OS; [2]", "result": "47% and 59%"},
      {"measurement": "Population Hoechst High Intensity Objects (%)", "setting": "U2OS; [2]", "result": "1% and 0%"},
      {"measurement": "Population Membrane Permeable-Phenotype (%)", "setting": "U2OS; [2]", "result": "14% and 17%"},
      {"measurement": "Population Mitochondria Different-Phenotype (%)", "setting": "U2OS; [2]", "result": "17% and 31%"},
      {"measurement": "Population Mitotic Cells (%)", "setting": "U2OS; [2]", "result": "50% and 19%"},
      {"measurement": "Population Normal (%)", "setting": "U2OS; [2]", "result": "98% and 100%"},
      {"measurement": "Population Pyknosed Nuclei (%)", "setting": "U2OS; [2]", "result": "23% and 32%"},
      {"measurement": "Population Tubulin-Different-Phenotype (%)", "setting": "U2OS; [2]", "result": "82% and 77%"},
      {"measurement": "Total Cell Count", "setting": "U2OS; [2]", "result": "60 and 161"},
      {"measurement": "Population Apoptotic (%)", "setting": "U2OS; [3]", "result": "66% and 72%"},
      {"measurement": "Population Fragmented Nuclei (%)", "setting": "U2OS; [3]", "result": "6% and 3%"},
      {"measurement": "Population Healthy Nuclei (%)", "setting": "U2OS; [3]", "result": 87, "unit": "%"},
      {"measurement": "Population Hoechst High Intensity Objects (%)", "setting": "U2OS; [3]", "result": 0, "unit": "%"},
      {"measurement": "Population Membrane Permeable-Phenotype (%)", "setting": "U2OS; [3]", "result": 1, "unit": "%"},
      {"measurement": "Population Mitochondria Different-Phenotype (%)", "setting": "U2OS; [3]", "result": 1, "unit": "%"},
      {"measurement": "Population Mitotic Cells (%)", "setting": "U2OS; [3]", "result": "33% and 27%"},
      {"measurement": "Population Normal (%)", "setting": "U2OS; [3]", "result": "100% and 99%"}
    ]}
  ]
}
